Assay results reported in ChEMBL document CHEMBL3244101, “2-, 3-, and 4-(alpha, alpha, beta, beta-tetrafluorophenethyl)benzylamines. A new class of antiarrhythmic agents” (J Med Chem, 1977).

Columns and labels:
Assay type in all cases: functional, Canis lupus familiaris, Heart
Canis familiaris [1] = test: Antiarrhythmic activity in iv dosed anesthetized acute myocardial infarction dog model assessed as protection against ventricular arrhythmia development administered 10 mins prior to infarction measured during 1-hr postinfarction period
How it was run: (§1)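 Sclerosing agent (tetrafluorohexachlorobutane) injected into the anterior descending coronary artery to produce a multifocal ventricular arrhythmia. Single iv dose 10 min before infarction. Segmented ECG tracings over the 1 h after infarction were scored as the percentage of complexes of sinus origin (normal). Saline controls were run alongside.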

Canis familiaris [2] = test: Antiarrhythmic activity in anesthetized acute myocardial infarction dog model assessed as normal ECG complexes at 0.25 mg/kg, iv administered 10 mins prior to infarction measured during 1-hr postinfarction period (reference value: 19%); how it was run: as §1
Canis familiaris [3] = test: Antiarrhythmic activity in anesthetized acute myocardial infarction dog model assessed as normal ECG complexes at 0.5 mg/kg, iv administered 10 mins prior to infarction measured during 1-hr postinfarction period (reference value: 19%); how it was run: as §1
Canis familiaris [4] = test: Antiarrhythmic activity in anesthetized acute myocardial infarction dog model assessed as normal ECG complexes at 2.5 mg/kg, iv administered 10 mins prior to infarction measured during 1-hr postinfarction period (reference value: 19%); how it was run: as §1
Canis familiaris [5] = test: Antiarrhythmic activity in anesthetized acute myocardial infarction dog model assessed as normal ECG complexes at 5 mg/kg, iv administered 10 mins prior to infarction measured during 1-hr postinfarction period (reference value: 19%); how it was run: as §1
Canis familiaris [6] = test: Antiarrhythmic activity in anesthetized acute myocardial infarction dog model assessed as normal ECG complexes at 10 mg/kg, po administered 120 mins prior to infarction measured post-infarction
How it was run: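 Oral dosing 120 min before infarction in the same intracoronary tetrafluorohexachlorobutane arrhythmia model. Protection was read from ECG complexes after infarction, as the percentage that were normal.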

Canis familiaris [7] = test: Antiarrhythmic activity in anesthetized acute myocardial infarction dog model assessed as normal ECG complexes at 1.25 mg/kg, iv administered 10 mins prior to infarction measured during 1-hr postinfarction period (reference value: 19%); how it was run: as §1
Canis familiaris [8] = test: Antiarrhythmic activity in anesthetized acute myocardial infarction dog model assessed as normal ECG complexes at 0.06 mg/kg, iv administered 10 mins prior to infarction measured during 1-hr postinfarction period (reference value: 19%); how it was run: as §1
[9] = Canis lupus familiaris, Heart, iv, read-out: ED75

SMILES	ED75 (Canis familiaris [1]; [9])	Activity (Canis familiaris [2])	Activity (Canis familiaris [3])	Activity (Canis familiaris [4])	Activity (Canis familiaris [5])	Activity (Canis familiaris [6])	Activity (Canis familiaris [7])	Activity (Canis familiaris [8])	ED75 (Canis familiaris [1])	Activity (Canis familiaris [3]; 0.5 mg/kg)
Cl.FC(F)(c1ccccc1)C(F)(F)c1ccccc1CNCc1ccccc1	0.84 mg/kg	23%	74%							
Cl.NCCc1ccccc1C(F)(F)C(F)(F)c1ccccc1	2 mg/kg		27%	88%						
CN(C)Cc1ccccc1C(F)(F)C(F)(F)c1ccccc1.Cl	4.8 mg/kg			61%	75%					
CC(C)(N)c1ccc(C(F)(F)C(F)(F)c2ccccc2)cc1.Cl	0.6 mg/kg	50%	75%	98%		>=80%	89%	35%		
Br.FC(F)(c1ccccc1)C(F)(F)c1cccc(CNCc2ccccc2)c1CNCc1ccccc1	0.64 mg/kg		65%	99%			98%			
Cl.NCc1ccccc1C(F)(F)C(F)(F)C(F)(F)c1ccccc1	1.8 mg/kg	24%		83%			68%			
Cl.NCc1ccc(C(F)(F)C(F)(F)c2ccccc2)cc1				37%						
CN(C)C(C)(C)c1ccc(C(F)(F)C(F)(F)c2ccccc2)cc1.Cl	2.1 mg/kg			83%			53%			
CNC(C)c1ccccc1C(F)(F)C(F)(F)c1ccccc1.O=C(O)C(O)C(O)C(=O)O (single isomer, unassigned; (-))		44%							0.48 mg/kg	84%
Br.FC(F)(c1ccccc1)C(F)(F)c1cccc2c1CNC2	7 mg/kg			51%	71%					
CNC(C)c1ccccc1C(F)(F)C(F)(F)c1ccccc1.O=C(O)/C=C\C(=O)O (stereo not given)	0.88 mg/kg	35%	59%	88%			91%			
CNC(C)c1ccccc1C(F)(F)C(F)(F)c1ccccc1.O=C(O)C(O)C(O)C(=O)O (single isomer, unassigned; (+))							72%		2 mg/kg	26%
CC(O)C(=O)O.NCc1ccccc1C(F)(F)C(F)(F)c1ccccc1CN	2.5 mg/kg		38%	71%			59%			
CC(N)c1ccc(C(F)(F)C(F)(F)c2ccccc2)cc1.Cl (stereo not given)	4 mg/kg			80%			25%			
Br.CNCc1cccc(C(F)(F)C(F)(F)c2ccccc2)c1CNC	1.3 mg/kg	30%	61%	92%			65%			
CNC(C)(C)c1ccc(C(F)(F)C(F)(F)c2ccc(C)cc2)cc1.Cl				67%						
CC(C)(N)c1cccc(C(F)(F)C(F)(F)c2ccccc2)c1.Cl	2.7 mg/kg			80%			45%			
Cc1ccc(C(F)(F)C(F)(F)c2ccc(C(C)(C)N)cc2)cc1.Cl	1.4 mg/kg	52%		88%			75%	15%		
CC(N)c1ccccc1C(F)(F)C(F)(F)c1ccccc1.O=C(O)/C=C\C(=O)O (stereo not given)	1.3 mg/kg		43%	87%			82%			
CNC(C)(C)c1ccc(C(F)(F)C(F)(F)c2ccccc2)cc1.Cl	0.5 mg/kg	68%	65%	99%		>=80%	86%	27%		
Cc1c(CN)cccc1C(F)(F)C(F)(F)c1ccccc1.Cl				49%						
CNCc1ccccc1C(F)(F)C(F)(F)c1ccccc1.Cl	0.84 mg/kg	38%	73%	93%						
NCc1ccccc1C(F)(F)C(F)(F)c1ccc(F)cc1	3 mg/kg	20%		74%			52%			
NCc1cc(F)ccc1C(F)(F)C(F)(F)c1ccccc1	0.5 mg/kg		48%							
